Where a SMILES comes first, the peptide text is derived from it.
Target: T1, Pituitary adenylate cyclase-activating polypeptide type I receptor (Homo sapiens, UniProt P41586)
Test: Displacement of [125I]Ac-PACAP27 from human recombinant PAC1 receptor expressed in CHO cells by gamma- counter
Format: cell-based
Target sequence in this assay (P41586 whole entry): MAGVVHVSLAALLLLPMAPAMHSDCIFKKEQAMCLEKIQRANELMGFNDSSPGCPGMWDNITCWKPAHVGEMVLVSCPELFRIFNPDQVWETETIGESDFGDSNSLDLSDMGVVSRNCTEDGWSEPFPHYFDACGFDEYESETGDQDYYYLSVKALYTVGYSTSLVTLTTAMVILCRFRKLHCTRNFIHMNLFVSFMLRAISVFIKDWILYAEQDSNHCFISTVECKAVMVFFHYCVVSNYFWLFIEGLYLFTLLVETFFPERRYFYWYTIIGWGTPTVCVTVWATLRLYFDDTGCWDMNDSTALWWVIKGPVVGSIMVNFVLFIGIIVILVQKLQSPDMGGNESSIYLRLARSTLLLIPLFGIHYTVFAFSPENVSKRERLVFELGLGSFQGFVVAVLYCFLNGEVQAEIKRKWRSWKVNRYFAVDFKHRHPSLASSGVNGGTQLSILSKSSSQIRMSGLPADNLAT

Compound | IC50
CC[C@@H](C)[C@@H](NC(=O)CNC(=O)[C@H](CC(=O)O)NC(=O)[C@H](CO)NC(=O)[C@@H](N)Cc1cnc[nH]1)C(=O)N[C@@H](Cc1ccccc1)C(=O)N[C@H](C(=O)N[C@@H](CC(=O)O)C(=O)N[C@@H](CO)C(=O)N[C@@H](Cc1ccc(O)cc1)C(=O)N[C@@H](CO)C(=O)N[C@@H](CCCNC(=N)N)C(=O)N[C@@H](Cc1ccc(O)cc1)C(=O)N[C@@H](CCCNC(=N)N)C(=O)N[C@@H](CCCCN)C(=O)N[C@@H](CCC(N)=O)C(=O)N[C@@H](CCSC)C(=O)N[C@@H](C)C(=O)N[C@H](C(=O)N[C@@H](CCCCN)C(=O)N[C@@H](CCCCN)C(=O)N[C@@H](Cc1ccc(O)cc1)C(=O)N[C@@H](CC(C)C)C(=O)N[C@@H](C)C(=O)N[C@@H](C)C(=O)N[C@H](C(=O)N[C@@H](CC(C)C)C(=O)NCC(=O)N[C@@H](CCCCN)C(=O)N[C@@H](CCCNC(=N)N)C(=O)N[C@@H](Cc1ccc(O)cc1)C(=O)N[C@@H](CCCCN)C(=O)N[C@@H](CCC(N)=O)C(=O)N[C@@H](CCCNC(=N)N)C(=O)N[C@H](C(=O)N[C@@H](CCCCN)C(=O)N[C@@H](CC(N)=O)C(=O)N[C@@H](CCCCN)C(N)=O)C(C)C)C(C)C)C(C)C)[C@@H](C)O | 122 nM

Target: T1, Pituitary adenylate cyclase-activating polypeptide type I receptor
Test: Agonist activity at human recombinant PAC1 receptor expressed in CHO cells assessed as PACAP38-induced calcium mobilization by FLIPR assay relative to PACAP38
Format: functional, cell-based
Summary of the method: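 CHO cells stably expressing recombinant human PAC1, plated 24 h before assay, loaded with fluo-4 AM for 60 min at 37 °C in the dark, then rinsed into HBSS for 15 min at 37 °C. Peptide was added 18 s into a 150 s read (ex 480/em 525 nm), at final concentrations of 1 × 10-12 to 1 × 10^-5 M. Response was normalised to 1 × 10^-5 M PACAP38 on each plate. EC50 and efficacy came from nonlinear regression; 4-10 independent assays in duplicate.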
Target sequence in this assay (P41586 21-468 limits assumed): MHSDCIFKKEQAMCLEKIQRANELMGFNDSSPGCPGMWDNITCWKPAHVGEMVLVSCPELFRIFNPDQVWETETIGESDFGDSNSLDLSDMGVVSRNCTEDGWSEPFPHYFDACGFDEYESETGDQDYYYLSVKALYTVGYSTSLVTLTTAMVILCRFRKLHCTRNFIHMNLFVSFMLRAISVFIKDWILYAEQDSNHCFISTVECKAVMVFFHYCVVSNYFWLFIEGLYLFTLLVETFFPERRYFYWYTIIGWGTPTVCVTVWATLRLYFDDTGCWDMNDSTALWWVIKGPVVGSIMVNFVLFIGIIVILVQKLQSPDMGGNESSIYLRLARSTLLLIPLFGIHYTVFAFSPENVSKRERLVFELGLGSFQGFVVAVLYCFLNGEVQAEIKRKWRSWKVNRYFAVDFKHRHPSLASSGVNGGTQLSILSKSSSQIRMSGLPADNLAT

Compound | Emax
CC[C@H](C)[C@H](NC(=O)CNC(=O)[C@H](CC(=O)O)NC(=O)[C@H](CO)NC(=O)[C@@H](N)Cc1cnc[nH]1)C(=O)N[C@@H](Cc1ccccc1)C(=O)N[C@@H](C(=O)N[C@@H](CC(=O)O)C(=O)N[C@@H](CO)C(=O)N[C@@H](Cc1ccc(O)cc1)C(=O)N[C@@H](CO)C(=O)N[C@@H](CCCNC(=N)N)C(=O)N[C@@H](Cc1ccc(O)cc1)C(=O)N[C@@H](CCCNC(=N)N)C(=O)N[C@@H](CCCCN)C(=O)N[C@@H](CCC(N)=O)C(=O)N[C@@H](CCSC)C(=O)N[C@@H](C)C(=O)N[C@H](C(=O)N[C@@H](CCCCN)C(=O)N[C@@H](CCCCN)C(=O)N[C@@H](Cc1ccc(O)cc1)C(=O)N[C@@H](CC(C)C)C(=O)N[C@@H](C)C(=O)N[C@@H](C)C(=O)N[C@H](C(=O)N[C@@H](CC(C)C)C(=O)NCC(=O)N[C@@H](CCCCN)C(=O)N[C@@H](CCCNC(=N)N)C(=O)N[C@@H](Cc1ccc(O)cc1)C(=O)N[C@@H](CCCCN)C(=O)N[C@@H](CCC(N)=O)C(=O)N[C@@H](CCCNC(=N)N)C(=O)N[C@H](C(=O)N[C@@H](CCCCN)C(=O)N[C@@H](CC(N)=O)C(=O)N[C@@H](CCCCN)C(N)=O)C(C)C)C(C)C)C(C)C)[C@@H](C)O | 63.3%
CC[C@H](C)[C@H](NC(=O)CNC(=O)[C@H](CC(=O)O)NC(=O)[C@H](CO)NC(=O)[C@@H](N)Cc1cnc[nH]1)C(=O)N[C@@H](Cc1ccccc1)C(=O)N[C@H](C(=O)N[C@@H](CC(=O)O)C(=O)N[C@@H](CO)C(=O)N[C@@H](Cc1ccc(O)cc1)C(=O)N[C@@H](CO)C(=O)N[C@@H](CCCNC(=N)N)C(=O)N[C@@H](Cc1ccc(O)cc1)C(=O)N[C@@H](CCCNC(=N)N)C(=O)N[C@@H](CCCCN)C(=O)N[C@@H](CCC(N)=O)C(=O)N[C@@H](CCSC)C(=O)N[C@@H](C)C(=O)N[C@H](C(=O)N[C@@H](CCCCN)C(=O)N[C@@H](CCCCN)C(=O)N[C@@H](Cc1ccc(O)cc1)C(=O)N[C@@H](CC(C)C)C(=O)N[C@@H](C)C(=O)N[C@@H](C)C(=O)N[C@H](C(=O)N[C@@H](CC(C)C)C(=O)NCC(=O)N[C@@H](CCCCN)C(=O)N[C@@H](CCCNC(=N)N)C(=O)N[C@@H](Cc1ccc(O)cc1)C(=O)N[C@@H](CCCCN)C(=O)N[C@@H](CCC(N)=O)C(=O)N[C@@H](CCCNC(=N)N)C(=O)N[C@H](C(=O)N[C@@H](CCCCN)C(=O)N[C@@H](CC(N)=O)C(=O)N[C@@H](CCCCN)C(N)=O)C(C)C)C(C)C)C(C)C)[C@@H](C)O | 100%
CC[C@H](C)[C@H](NC(=O)CNC(=O)[C@H](CC(=O)O)NC(=O)[C@H](CO)NC(=O)[C@H](Cc1cnc[nH]1)NC(C)=O)C(=O)N[C@@H](Cc1ccccc1)C(=O)N[C@H](C(=O)N[C@@H](CC(=O)O)C(=O)N[C@@H](CO)C(=O)N[C@@H](Cc1ccc(O)cc1)C(=O)N[C@@H](CO)C(=O)N[C@@H](CCCNC(=N)N)C(=O)N[C@@H](Cc1ccc(O)cc1)C(=O)N[C@@H](CCCNC(=N)N)C(=O)N[C@@H](CCCCN)C(=O)N[C@@H](CCC(N)=O)C(=O)N[C@@H](CCSC)C(=O)N[C@@H](C)C(=O)N[C@H](C(=O)N[C@@H](CCCCN)C(=O)N[C@@H](CCCCN)C(=O)N[C@@H](Cc1ccc(O)cc1)C(=O)N[C@@H](CC(C)C)C(=O)N[C@@H](C)C(=O)N[C@@H](C)C(=O)N[C@H](C(=O)N[C@@H](CC(C)C)C(=O)NCC(=O)N[C@@H](CCCCN)C(=O)N[C@@H](CCCNC(=N)N)C(=O)N[C@@H](Cc1ccc(O)cc1)C(=O)N[C@@H](CCCCN)C(=O)N[C@@H](CCC(N)=O)C(=O)N[C@@H](CCCNC(=N)N)C(=O)N[C@H](C(=O)N[C@@H](CCCCN)C(=O)N[C@@H](CC(N)=O)C(=O)N[C@@H](CCCCN)C(N)=O)C(C)C)C(C)C)C(C)C)[C@@H](C)O | 91.1%
CC[C@H](C)[C@H](NC(=O)CNC(=O)[C@H](CC(=O)O)NC(=O)[C@H](CO)NC(=O)[C@H](C)N)C(=O)N[C@@H](Cc1ccccc1)C(=O)N[C@H](C(=O)N[C@@H](CC(=O)O)C(=O)N[C@@H](CO)C(=O)N[C@@H](Cc1ccc(O)cc1)C(=O)N[C@@H](CO)C(=O)N[C@@H](CCCNC(=N)N)C(=O)N[C@@H](Cc1ccc(O)cc1)C(=O)N[C@@H](CCCNC(=N)N)C(=O)N[C@@H](CCCCN)C(=O)N[C@@H](CCC(N)=O)C(=O)N[C@@H](CCSC)C(=O)N[C@@H](C)C(=O)N[C@H](C(=O)N[C@@H](CCCCN)C(=O)N[C@@H](CCCCN)C(=O)N[C@@H](Cc1ccc(O)cc1)C(=O)N[C@@H](CC(C)C)C(=O)N[C@@H](C)C(=O)N[C@@H](C)C(=O)N[C@H](C(=O)N[C@@H](CC(C)C)C(=O)NCC(=O)N[C@@H](CCCCN)C(=O)N[C@@H](CCCNC(=N)N)C(=O)N[C@@H](Cc1ccc(O)cc1)C(=O)N[C@@H](CCCCN)C(=O)N[C@@H](CCC(N)=O)C(=O)N[C@@H](CCCNC(=N)N)C(=O)N[C@H](C(=O)N[C@@H](CCCCN)C(=O)N[C@@H](CC(N)=O)C(=O)N[C@@H](CCCCN)C(N)=O)C(C)C)C(C)C)C(C)C)[C@@H](C)O (H-ASDGIFTDSYSRYRKQMAVKKYLAAVLGKRYKQRVKNK-NH2) | 82.6%
CC[C@H](C)[C@H](NC(=O)CNC(=O)[C@H](CC(=O)O)NC(=O)[C@H](CO)NC(=O)[C@@H](N)Cc1cn(C)cn1)C(=O)N[C@@H](Cc1ccccc1)C(=O)N[C@H](C(=O)N[C@@H](CC(=O)O)C(=O)N[C@@H](CO)C(=O)N[C@@H](Cc1ccc(O)cc1)C(=O)N[C@@H](CO)C(=O)N[C@@H](CCCNC(=N)N)C(=O)N[C@@H](Cc1ccc(O)cc1)C(=O)N[C@@H](CCCNC(=N)N)C(=O)N[C@@H](CCCCN)C(=O)N[C@@H](CCC(N)=O)C(=O)N[C@@H](CCSC)C(=O)N[C@@H](C)C(=O)N[C@H](C(=O)N[C@@H](CCCCN)C(=O)N[C@@H](CCCCN)C(=O)N[C@@H](Cc1ccc(O)cc1)C(=O)N[C@@H](CC(C)C)C(=O)N[C@@H](C)C(=O)N[C@@H](C)C(=O)N[C@H](C(=O)N[C@@H](CC(C)C)C(=O)NCC(=O)N[C@@H](CCCCN)C(=O)N[C@@H](CCCNC(=N)N)C(=O)N[C@@H](Cc1ccc(O)cc1)C(=O)N[C@@H](CCCCN)C(=O)N[C@@H](CCC(N)=O)C(=O)N[C@@H](CCCNC(=N)N)C(=O)N[C@H](C(=O)N[C@@H](CCCCN)C(=O)N[C@@H](CC(N)=O)C(=O)N[C@@H](CCCCN)C(N)=O)C(C)C)C(C)C)C(C)C)[C@@H](C)O | 18.2%

Source: ChEMBL document CHEMBL1138520, “Molecular and conformational determinants of pituitary adenylate cyclase-activating polypeptide (PACAP) for activation of the PAC1 receptor” (J Med Chem, 2009)
